In ChEMBL document CHEMBL1212899, “Strategies for recognition of stem-loop RNA structures by synthetic ligands: application to the HIV-1 frameshift stimulatory sequence” (J Med Chem, 2010):

Key:
[1] = Dissociation constant Kd of the compound; format: physicochemical
[2] = target: Nucleic Acid; experiment: Binding affinity to HIV1 frameshift-stimulating RNA by fluorescence titration; format: nucleic-acid assay, Human immunodeficiency virus 1
Method in brief: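 5′-Cy3-labelled HIV-1 FSS RNA (400 or 500 nM) in 1X PBS pH 7.2 was heated to 65 °C for 4 min, then MgCl2 was added. Compound was titrated in over 100 nM–10 μM, with at least 10 min equilibration per step. Cy3 emission at 564.1 nm was dilution-corrected, and ΔFU was fit to a 1:1 model with ligand depletion to give KD. At least 2 titrations were run.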

[3] = target: Nucleic Acid; experiment: Binding affinity to HIV1 frameshift-stimulating RNA by fluorescence titration in presence of yeast tRNA; format: nucleic-acid assay, Human immunodeficiency virus 1
Method in brief: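 Cy3-labelled HIV-1 FSS RNA was premixed with yeast total tRNA competitor (8 or 16 μM) in 1X PBS pH 7.2 with MgCl2, then titrated with compound. Fluorescence was read at 564.1 nm after at least 10 min equilibration per addition. Dilution-corrected ΔFU was fit to a 1-site ligand-depletion model for KD.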

[4] = Cytotoxicity against human fibroblast up to 10 uM; format: cell-based; conditions: in the assay text read “up to 1 mM” for “up to 10 uM”
Method in brief: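 Human fibroblasts were grown in DMEM with 5% FBS at 37 °C and 5% CO2, seeded at 3.2 × 10^4 cells/well, and grown 48 h to about 80% confluence. Cells were exposed to compound in DMEM for 24 h, with mitomycin C as control. MTT was added for 4 h, formazan was dissolved in isopropanol, and absorbance was read at 600 nm.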

NC[C@@H]1O[C@H](O[C@H]2[C@@H](O)[C@H](O[C@@H]3[C@@H](O)[C@H](N)C[C@H](N)[C@H]3O[C@H]3O[C@H](CN)[C@@H](O)[C@H](O)[C@H]3N)O[C@@H]2CO)[C@H](N)[C@@H](O)[C@@H]1O [FRAMYCETIN] showed a Kd [1] of 2600 nM.

For NCCCNC(=O)[C@H](Cc1ccccc1)NC(=O)[C@@H]1CCCN1C(=O)[C@H](CSSC[C@H](NC(=O)c1ccc2c(c1)C(=O)c1ccccc1C2=O)C(=O)N1CCC[C@H]1C(=O)N[C@@H](Cc1ccccc1)C(=O)NCCCN)NC(=O)c1ccc2c(c1)C(=O)c1ccccc1C2=O, the Kd ([2]; read-out: Kd) was 230 nM.

In the case of CCc1nc2ccccc2cc1C(=O)N[C@@H](C/C=C\C[C@H](NC(=O)c1cc2ccccc2nc1CC)C(=O)N1CCC[C@H]1C(=O)N[C@@H](Cc1ccccc1)C(=O)NCCCN)C(=O)N1CCC[C@H]1C(=O)N[C@@H](Cc1ccccc1)C(=O)NCCCN, the Kd ([2]; read-out: Kd) is reported as 180 nM, the Kd ([3]; read-out: Kd) is reported as 260 nM and the Kd [1] is reported as 4660 nM. For the same compound, the Activity [4] was “Non-toxic”.

In the case of NCCCNC(=O)[C@H](Cc1ccccc1)NC(=O)[C@@H]1CCCN1C(=O)[C@@H](N)CSSC[C@H](N)C(=O)N1CCC[C@H]1C(=O)N[C@@H](Cc1ccccc1)C(=O)NCCCN, the Kd [2] is reported as “Not Active”.

With C=CC[C@H](NC(=O)c1cc2ccccc2nc1CC)C(=O)N1CCC[C@H]1C(=O)N[C@@H](Cc1ccccc1)C(=O)NCCCN the Kd ([2]; read-out: Kd) was 470 nM and the Kd [3] was “Not Active”.

For CCc1nc2ccccc2cc1C(=O)N[C@@H](CSSC[C@H](NC(=O)c1cc2ccccc2nc1CC)C(=O)N1CCC[C@H]1C(=O)N[C@@H](Cc1ccccc1)C(=O)NCCCN)C(=O)N1CCC[C@H]1C(=O)N[C@@H](Cc1ccccc1)C(=O)NCCCN, the Kd ([2]; read-out: Kd) was 350 nM, the Kd ([3]; read-out: Kd) was 200 nM and the Kd [1] was 7880 nM.

In the case of CCc1nc2ccccc2cc1C(=O)O, the Kd ([2]; read-out: Kd) is reported as 290 nM and the Kd [3] is reported as “Not Active”.

Compound CCc1nc2ccccc2cc1C(=O)N[C@@H](CCCC[C@H](NC(=O)c1cc2ccccc2nc1CC)C(=O)N1CCC[C@H]1C(=O)N[C@@H](Cc1ccccc1)C(=O)NCCCN)C(=O)N1CCC[C@H]1C(=O)N[C@@H](Cc1ccccc1)C(=O)NCCCN has a Kd ([2]; read-out: Kd) of 1270 nM, a Kd ([3]; read-out: Kd) of 1410 nM and a Kd [1] of 12300 nM.

CCc1nc2ccccc2cc1C(=O)N[C@@H](C/C=C/C[C@H](NC(=O)c1cc2ccccc2nc1CC)C(=O)N1CCC[C@H]1C(=O)N[C@@H](Cc1ccccc1)C(=O)NCCCN)C(=O)N1CCC[C@H]1C(=O)N[C@@H](Cc1ccccc1)C(=O)NCCCN gave a Kd ([2]; read-out: Kd) of 330 nM, a Kd ([3]; read-out: Kd) of 390 nM and a Kd [1] of 11200 nM.

For NCCCNC(=O)[C@H](Cc1ccccc1)NC(=O)[C@@H]1CCCN1C(=O)[C@H](CSSC[C@H](NC(=O)c1cnc2ccccc2c1)C(=O)N1CCC[C@H]1C(=O)N[C@@H](Cc1ccccc1)C(=O)NCCCN)NC(=O)c1cnc2ccccc2c1, the Kd ([2]; read-out: Kd) was 650 nM.

Compound CCc1nc2cc3c(cc2cc1C(=O)N[C@@H](CSSC[C@H](NC(=O)c1cc2cc4c(cc2nc1CC)OCO4)C(=O)N1CCC[C@H]1C(=O)N[C@@H](Cc1ccccc1)C(=O)NCCCN)C(=O)N1CCC[C@H]1C(=O)N[C@@H](Cc1ccccc1)C(=O)NCCCN)OCO3 has a Kd ([2]; read-out: Kd) of 1420 nM.

Work on Cc1nc2ccccc2cc1C(=O)N[C@@H](CSSC[C@H](NC(=O)c1cc2ccccc2nc1C)C(=O)N1CCC[C@H]1C(=O)N[C@@H](Cc1ccccc1)C(=O)NCCCN)C(=O)N1CCC[C@H]1C(=O)N[C@@H](Cc1ccccc1)C(=O)NCCCN yielded a Kd ([2]; read-out: Kd) of 430 nM.
